# Source: ChEMBL document CHEMBL1157378, “Role for cell density in antifungal drug resistance in Candida albicans biofilms” (2007)
# Active and inactive are the calls of the source. The rule behind the calls is not given here.
# Columns and labels:
# [1] = test system: Candida albicans; experiment: Antimicrobial activity against Cdr1, Cdr2 and Mdr1 deficient Candida albicans DSY1050 dissociated biofilms at cell density of 10^8 cells/ml after 48 hrs by XTT assay; type: functional; settings: DSY1050, 48 h
# In short: (§1)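 Polystyrene-well biofilms (48 h, 37°C) washed, then broken up in 100 µl RPMI by scraping and aspiration. Cells used undiluted (about 2 x 10^8 cells/ml equivalent) or adjusted by A600 against a hemacytometer-calibrated yeast standard curve. Drug exposure at 37°C for 48 h (caspofungin 24 h), then XTT/menadione read at 490 nm.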
# [2] = test system: Candida albicans; experiment: Antimicrobial activity against Chk1 deficient Candida albicans CHK21 at planktonic cell density of 10^8 cells/ml after 48 hrs by XTT assay; type: functional; settings: CHK21, 48 h
# In short: (§2)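 YNB-grown yeast (50 mM glucose, room temperature, shaken, to ~2 x 10^8 cells/ml) washed into MOPS-buffered RPMI 1640 with L-glutamine and set to the stated density. Exposed to twofold serial drug dilutions (1,024 to 0.0313 µg/ml) at 37°C, 48 h (caspofungin 24 h), with drug-free controls. Read-out: XTT (0.5 g/liter) plus 1 µM menadione, formazan at 490 nm.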
# [3] = test system: Candida albicans; experiment: Antimicrobial activity against Candida albicans SC5314 at planktonic cell density of 10^3 cells/ml after 48 hrs by XTT assay; type: functional; settings: SC5314, 48 h; in short: as §2
# [4] = test system: Candida albicans; experiment: Antimicrobial activity against Candida albicans SC5314 dissociated biofilms grown on polymethylmethacrylate surface at cell density of 10^8 cells/ml at 0.25 to 8 ug/ml by XTT assay; type: functional, organism-based
# In short: (§3)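 1-cm discs of denture acrylic, PVC catheter or silicone elastomer-coated latex catheter, ethylene-oxide sterilised. Seeded with 1 ml of 1 x 10^6 cells/ml, adhesion 90 min at 37°C, washed, grown 48 h at 37°C in RPMI. Biofilm scraped off, set to 1 x 10^3 or 1 x 10^8 cells/ml, exposed to fluconazole, read by XTT at 490 nm.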
# [5] = test system: Candida albicans; experiment: Antimicrobial activity against Candida albicans GDH2346 at planktonic cell density of 10^8 cells/ml after 48 hrs by XTT assay; type: functional; settings: GDH2346, 48 h; in short: as §2
# [6] = test system: Candida albicans; experiment: Antimicrobial activity against fluconazole-resistant Candida albicans FH5 at planktonic cell density of 10^3 cells/ml after 48 hrs by XTT assay; type: functional; settings: FH5, 48 h; in short: as §2
# [7] = test system: Candida albicans; experiment: Antimicrobial activity against Candida albicans SC5314 at 512 ug/ml at planktonic cell density of 5 x 10^7 cells/ml after 48 hrs by XTT assay; type: functional; settings: SC5314, 48 h
# [8] = test system: Candida albicans; experiment: Antimicrobial activity against Candida albicans planktonic forms; type: functional
# In short: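 Yeast grown in YNB/50 mM glucose at room temperature to about 2 x 10^8 cells/ml, washed, and resuspended in MOPS-buffered RPMI 1640. Tested at 2 x 10^3 cells/ml (standard) or at densities from 1 x 10^3 to 1 x 10^8 cells/ml. Incubated with twofold drug dilutions at 37°C for 48 h (caspofungin 24 h). XTT-menadione read-out at 490 nm.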
# [9] = test system: Candida albicans; experiment: Antimicrobial activity against Cdr1, Cdr2 and Mdr1 deficient Candida albicans DSY1050 intact biofilms after 48 hrs by XTT assay; type: functional; settings: DSY1050, 48 h
# In short: (§4)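 Biofilm seeded at 1 x 10^6 cells/ml in RPMI in polystyrene microtiter wells and grown 48 h at 37°C in a moist chamber. Washed once and drug added to the same well (twofold dilutions, 1,024 to 0.0313 µg/ml) for 48 h at 37°C (caspofungin 24 h). Read-out: XTT/menadione reduction at 490 nm.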
# [10] = test system: Candida albicans; experiment: Antimicrobial activity against Candida albicans FH1 at planktonic cell density of 10^3 cells/ml after 48 hrs by XTT assay; type: functional; settings: FH1, 48 h; in short: as §2
# [11] = test system: Candida albicans; experiment: Antimicrobial activity against Candida albicans FH1 dissociated biofilms at cell density of 10^8 cells/ml after 48 hrs by XTT assay; type: functional; settings: FH1, 48 h; in short: as §1
# [12] = test system: Candida albicans; experiment: Antimicrobial activity against Candida albicans SC5314 dissociated biofilms grown on polymethylmethacrylate surface at cell density of 10^3 cells/ml at 0.25 to 8 ug/ml by XTT assay; type: functional, organism-based; in short: as §3
# [13] = test system: Candida albicans; experiment: Antimicrobial activity against Candida albicans SC5314 dissociated biofilms at cell density of 10^8 cells/ml after 48 hrs by XTT assay; type: functional; settings: SC5314, 48 h; in short: as §1
# [14] = test system: Candida albicans; experiment: Antimicrobial activity against fluconazole-resistant Candida albicans FH5 dissociated biofilms at cell density of 10^8 cells/ml after 48 hrs by XTT assay; type: functional; settings: FH5, 48 h; in short: as §1
# [15] = test system: Candida albicans; experiment: Antimicrobial activity against Candida albicans disaggregated biofilms; type: functional
# In short: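 Biofilm grown 48 h at 37°C in RPMI (MOPS-buffered) on polystyrene wells from 1 x 10^6 cells/ml, washed, then dissociated by scraping/aspiration in 100 µl. Used undiluted (about 2 x 10^8 cells/ml) or diluted to about 2 x 10^3 cells/ml. Twofold drug dilutions (1,024 to 0.0313 µg/ml) for 48 h at 37°C (caspofungin 24 h). Read-out is XTT/menadione reduction at 490 nm.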
# [16] = test system: Candida albicans; experiment: Antimicrobial activity against Candida albicans FH1 at planktonic cell density of 10^8 cells/ml after 48 hrs by XTT assay; type: functional; settings: FH1, 48 h; in short: as §2
# [17] = test system: Candida albicans; experiment: Antimicrobial activity against Candida albicans SC5314 dissociated biofilms at cell density of 10^3 cells/ml after 48 hrs by XTT assay; type: functional; settings: SC5314, 48 h; in short: as §1
# [18] = test system: Candida albicans; experiment: Antimicrobial activity against Candida albicans SC5314 dissociated biofilms grown on polyvinylchloride catheter surface at cell density of 10^3 cells/ml at 0.25 to 8 ug/ml by XTT assay; type: functional, organism-based; in short: as §3
# [19] = test system: Candida albicans; experiment: Inhibition of metabolic activity in Candida albicans SC5314 at 32 ug/ml; type: functional; set-up: scale not given: the % may be the effect or the level left
# In short: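 SC5314 fluconazole susceptibility tested with or without FK506. Cell suspension, drug and FK506 volumes set to the final concentrations in 200 µl. Incubation at 37°C for 48 h, then metabolic activity by XTT/menadione at 490 nm.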
# [20] = test system: Candida albicans; experiment: Antimicrobial activity against fluconazole-resistant Candida albicans FH5 intact biofilms after 48 hrs by XTT assay; type: functional; settings: FH5, 48 h; in short: as §4
# [21] = test system: Candida albicans; experiment: Antimicrobial activity against Candida albicans SC5314 dissociated biofilms grown on silicone-elastomer coated latex surface at cell density of 10^3 cells/ml at 0.25 to 8 ug/ml by XTT assay; type: functional, organism-based; in short: as §3
# [22] = test system: Candida albicans; experiment: Antimicrobial activity against Candida albicans SC5314 dissociated biofilms grown on silicone-elastomer coated latex surface at cell density of 10^8 cells/ml at 0.25 to 8 ug/ml by XTT assay; type: functional, organism-based; in short: as §3
# [23] = test system: Candida albicans; experiment: Antimicrobial activity against fluconazole-resistant Candida albicans FH5 at planktonic cell density of 10^8 cells/ml after 48 hrs by XTT assay; type: functional; settings: FH5, 48 h; in short: as §2
# [24] = test system: Candida albicans; experiment: Antimicrobial activity against Candida albicans GDH2346 at planktonic cell density of 10^3 cells/ml after 48 hrs by XTT assay; type: functional; settings: GDH2346, 48 h; in short: as §2
# [25] = test system: Candida albicans; experiment: Antimicrobial activity against Cdr1, Cdr2 and Mdr1 deficient Candida albicans DSY1050 dissociated biofilms at cell density of 10^3 cells/ml after 48 hrs by XTT assay; type: functional; settings: DSY1050, 48 h; in short: as §1
# [26] = test system: Candida albicans; experiment: Antimicrobial activity against Candida albicans GDH2346 dissociated biofilms at cell density of 10^3 cells/ml after 48 hrs by XTT assay; type: functional; settings: GDH2346, 48 h; in short: as §1
# [27] = test system: Candida albicans; experiment: Antimicrobial activity against Chk1 deficient Candida albicans CHK21 dissociated biofilms at cell density of 10^3 cells/ml after 48 hrs by XTT assay; type: functional; settings: CHK21, 48 h; in short: as §1
smiles,measurement,setting,value
OC(Cn1cncn1)(Cn1cncn1)c1ccc(F)cc1F [FLUCONAZOLE],MIC80,[1],> 64 µg/mL
same,MIC80,[2],> 64 µg/mL
same,MIC80,[3],0.5 µg/mL
same,Activity,[4],inactive
same,MIC80,[5],> 512 µg/mL
same,MIC80,[6],64 µg/mL
same,inhibition at 512 µg/mL,[7],40%
same,MIC,[8],2 µg/mL
same,MIC80,[9],> 64 µg/mL
same,MIC80,[10],4 µg/mL
same,MIC80,[11],> 512 µg/mL
same,Activity,[12],Active
same,MIC80,[13],> 256 µg/mL
same,MIC80,[14],> 512 µg/mL
same,MIC,[15],256 µg/mL
same,MIC80,[16],> 512 µg/mL
same,MIC80,[17],0.25 µg/mL
same,Activity,[18],Active
same,Activity,[19],15%
same,MIC80,[20],> 512 µg/mL
same,Activity,[21],Active
same,Activity,[22],inactive
same,MIC80,[23],> 512 µg/mL
same,MIC80,[24],2 µg/mL
same,MIC80,[25],0.125 µg/mL
same,MIC80,[26],0.25 µg/mL
same,MIC80,[27],0.125 µg/mL
